This is a sample that favours compounds with a hit; in the whole collection about 1.7% have one here.
RanGTP-Impb inh – disruptors of Ran-importin-beta complex formation – biochemical, FRET, CFP-Ran, YFP-importin-beta, homogeneous, primary screen. cell-free CFP-Ran/YFP-importin-beta FRET ratio. inhibition, % (no concentration beside the values). 1.1% of 300,000 active. AID 2216;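 active means more than half of the replicate wells show a fall in the fluorescence ratio signal beyond about 16%, limit read from the data, passing the limit was not always enough; inconclusive means exactly half of the replicate wells pass the set limit; inactive means fewer than half of replicates pass the limit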;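 further: 0% = DMSO wells and 100% = Ran loaded with GDP instead of GTP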
Runt-SMMHC FRET – Runt domain-CBFb-SMMHC interaction inhibition; Q01196+Q13951; Cerulean-Runt/Venus-CBFb-SMMHC FRET ratio 530/480, 1 h; inhibition, % at 20 µM; 0.74% of 220,000 active; AID 1434;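 active means mean inhibition across duplicate retests at 20 µM reaching about 50%, limit read from the data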;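 further: 0% = DMSO wells and 100% = wells with excess untagged CBFb-SMMHC; inhibitors lower the FRET ratio by blocking Runt binding to CBFb-SMMHC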
Hck-Nef inh – inhibitors of human Hck kinase activated by Nef | P08631 | Recombinant Hck-YEEI plus Nef, Z-Lyte FRET kinase assay | inhibition, % at 20 µM | 0.68% of 220,000 active | AID 463187;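 active means Hck-Nef kinase inhibition above about 50%, limit read from the data; inactive means inhibition below that limit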;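 further: 0% = DMSO with Hck plus Nef and 100% = Hck alone without Nef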
Target sequence (P08631 whole entry, looked up): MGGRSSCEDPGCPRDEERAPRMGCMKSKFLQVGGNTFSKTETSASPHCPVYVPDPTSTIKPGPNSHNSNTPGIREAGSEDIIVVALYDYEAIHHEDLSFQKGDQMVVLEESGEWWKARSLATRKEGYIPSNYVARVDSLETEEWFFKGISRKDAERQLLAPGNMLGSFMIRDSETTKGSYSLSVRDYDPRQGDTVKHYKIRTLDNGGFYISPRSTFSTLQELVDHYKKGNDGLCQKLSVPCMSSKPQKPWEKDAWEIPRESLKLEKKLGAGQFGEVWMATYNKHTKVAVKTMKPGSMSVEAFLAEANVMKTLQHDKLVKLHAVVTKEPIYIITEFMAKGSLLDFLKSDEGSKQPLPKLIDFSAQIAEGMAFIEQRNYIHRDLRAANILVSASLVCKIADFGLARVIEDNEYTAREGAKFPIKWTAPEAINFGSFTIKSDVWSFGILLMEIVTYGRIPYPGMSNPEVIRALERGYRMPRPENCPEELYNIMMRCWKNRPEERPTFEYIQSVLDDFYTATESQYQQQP
Runt-CBFb FRET – inhibitors of human RUNX1 Runt domain binding to CBFb; 0.46% of 220,000 active; inhibition, % at 20 µM; Cerulean-Runt/Venus-CBFb FRET ratio 530/480, 1 h;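 active means inhibition over about 50% at 20 µM in the single-dose screen, limit read from the data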;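 further: 0% = DMSO wells and 100% = excess unlabeled CBFb competitor control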
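Measured by: fluorescence energy transfer, 422 nm excitation, 530/480 nm emission; Assay system: Cerulean-Runt domain; Medium: Tris pH 7.5 buffer with BSA; Measure: loss of energy transfer signal; Controls: 5 µM unlabeled CBFb as full-inhibition high control; Incubation: protein complex preformed 1 h, compound exposure 1 h, room temperature, dark.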
* marks the source's active call; other numbers are inactive results; u = inconclusive; x = no result shown.

SMILES	RanGTP-Impb inh	Runt-SMMHC FRET	Hck-Nef inh	Runt-CBFb FRET
Cc1onc(-c2ccccc2)c1C(=O)NC(=S)Nc1sc2c(c1C#N)CCC(C)C2 (centres undefined)	-0.9	16.2	-2.1	20.2
CC(=O)NCCN=C(C)c1sc2ccccc2c1O	54.1*	60.0	0.1	25.7
COc1ccc(Nc2nc(NCCN3CCOCC3)nc(Nc3ccc(OC)cc3)n2)cc1	4.4	x	x	x
OCCNc1nc(-c2ccccc2)c2cc(Cl)ccc2n1	1.3	90.5*	11.5	48.8
CCOCCCn1c(=N)c(S(=O)(=O)c2ccc(C)cc2)cc2c(=O)n3cc(C)ccc3nc21	158.2*	x	x	x
O=C(Cn1nnc(-c2ccc(F)cc2)n1)OCC(=O)c1ccccc1	19.9*	-5.8	7.9	-1.1
COc1ccc(NC(=S)N2CCc3ccccc32)cc1OC	-5.9	x	x	x
Cc1cc(NCCCCO)n2c(nc3ccccc32)c1C#N	38.3*	27.2	59.3*	12.5
COc1cc2c(cc1OC)C(Nc1ccccc1)=NC(C)(C)C2	1.7	-0.4	2.5	1.0
O=C(O)c1cc(-c2ccc(/C=C3\NC(=O)N(c4ccccc4)C3=O)o2)ccc1Cl	3.6	82.5*	-5.6	46.0
Cc1cc(=O)oc(C)c1C(=O)Nc1ccc2ncccc2c1	-0.6	58.7*	1.1	-22.2
CCC(=O)Nc1cccc(C2=NOC3(C2)C[C@@H](C(N)=O)N(C(=O)CC(c2ccccc2)c2ccccc2)C3)c1 (some centres undefined)	-3.5	-4.3	27.4	2.1
COC(=O)CC1C(=O)NCCN1C(=O)OC(C)(C)C (centres undefined)	-4.8	-8.4	-0.6	0.3
COc1cc2c(cc1OC)C1(CCCC1)C(N)=C2C#N	x	-19.5	56.1*	-3.9
Cc1[nH]nc2c1C(c1cccs1)C1=C(CC(C)(C)CC1=O)N2 (centres undefined)	1.6	-0.8	0.2	-2.6
CN(C)c1ccc(/C=C(\C#N)C(=O)NCc2ccco2)cc1	u	58.5*	4.3	90.3*
CCC(=O)N=c1ccn(C2=Nc3ccccc3NC2=C(C#N)C#N)cc1	-5.0	-2.9	6.4	-46.9
COCCCN1C2=C(C(=O)CC(C)(C)C2)C(c2ccc(OC)c(OC)c2)C2=C1CC(C)(C)CC2=O	0.9	x	x	x
N#C/C(=C\c1c(N2CCCCC2)nc2ccccn2c1=O)C(=O)NC1CCS(=O)(=O)C1 (centres undefined)	79.5*	80.6*	7.7	4.2
CCC1CCCCN1C(=O)c1sc2ncnc(N(CC)CC)c2c1C (centres undefined)	-0.4	1.0	18.5	-1.1
CCOC(=O)N1CCN(Cc2cc(Cl)c3cccnc3c2O)CC1	44.4*	-6.2	17.4	3.9
Nc1nc(N2CCCCC2)c(C=O)c(N2CCCCC2)n1	-1.9	1.6	19.7	-1.0
O=C(c1ccccc1)c1ccc2nc(-c3ccco3)c(-c3ccco3)nc2c1	0.3	-33.0	58.5*	5.1
Cc1ccc(C2=N/C(=C\N(C)C)C(=O)O2)cc1	16.9*	-0.6	3.9	0.1
CN1CCc2c(sc(N)c2C(=O)O)C1	50.1*	143.6*	-11.7	75.0*
SMILES	RanGTP-Impb inh	Runt-SMMHC FRET	Hck-Nef inh	Runt-CBFb FRET
COC(=O)c1sc2nc(C)cc(C)c2c1N	2.3	4.5	16.9	1.3
N#C/C(=C\c1ccc(-c2ccc(C(=O)O)cc2)o1)C(=O)NCC1CCCO1 (centres undefined)	29.5*	28.8	4.9	14.2
Cc1cc(C)c2c(N)c(C(=O)Nc3ncc(C)s3)sc2n1	x	95.4*	15.4	65.1*
Cc1noc(C)c1-c1nc(CSc2ccccc2)no1	-2.0	-0.4	15.8	-0.5
COC(=O)c1ccc(/C=N/Nc2nc(N3CCCCC3)nc(N3CCCCC3)n2)cc1	u	1.6	-9.8	-1.4
COC(=O)c1ccc(Oc2coc3cc(OCc4ccc([N+](=O)[O-])cc4)ccc3c2=O)cc1	3.6	-7.0	12.5	-2.8
COc1ccc(CNC(=O)c2c(N)n(CCCN3CCOCC3)c3nc4ccccc4nc23)cc1	96.7*	80.9*	42.3	17.9
O=C(Cn1nc2n(c1=O)-c1ccccc1SC2)N/N=C/c1cccnc1	4.4	0.5	4.6	-0.1
CCOc1ccc(S(=O)(=O)N2CCC(C(=O)NC3CCCCC3)CC2)cc1	0.1	x	x	x
O=C(CP(=O)(c1ccccc1)c1ccccc1)N/N=C/c1cc(Br)cc(Br)c1O	21.0*	59.6	3.7	30.6
CCN(C(=O)COC(=O)c1cc([N+](=O)[O-])ccc1N1CCOCC1)C1CCCCC1	1.3	x	x	x
CCCc1cc(NCCCCO)n2c(nc3ccccc32)c1C#N	42.9*	53.9*	96.9*	21.4

Source: PubChem (several laboratories)
